Results taken from ChEMBL document CHEMBL1155379, “Effect of 3'-end capping of aptamer with various 2',4'-bridged nucleotides: Enzymatic post-modification toward a practical use of polyclonal aptamers” (Bioorg Med Chem Lett, 2010).
pKd: −log10 of the molar value.

Experiments:
[1] = Chemical stability in presence of snake venom phosphodiesterase 1 assessed as oligonucleotide degradation after 120 mins by PAGE; format: physicochemical; conditions: 2 h
Prothrombin = Prothrombin (Homo sapiens, UniProt P00734); experiment: Binding affinity to human thrombin after 30 mins by non-equilibrium capillary electrophoresis
In short: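 Capillary electrophoresis of aptamer–thrombin mixtures: aptamer 1 nM with thrombin 4 nM in 20 mM Tris-HCl (1 mM MgCl2) pH 7.4 sample buffer; running buffer 100 mM sodium borate pH 8.35; separation +12 kV, injection 0.5 psi × 7.8 s. Kd derived from binding saturation curves over varied thrombin concentrations.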

[2] = Chemical stability in presence of 80% (v/v) human serum assessed as intact compound remaining after 8 hrs by PAGE; format: physicochemical; conditions: read-out: Stability
In short: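 Aptamer incubated in 80% v/v human serum at 37 °C for 8 h; intact full-length aptamer remaining quantified.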

Row | Structure (SMILES) | Stability [1] | pKd (Prothrombin) | remaining at 8 h [2]
1 | C=C1NC(=O)C(C)=CN1[C@H]1C[C@H](OP(=O)(O)OC[C@H]2O[C@@H](n3cnc4c(=O)[nH]c(N)nc43)[C@H](O)[C@@H]2OP(=O)(O)OC[C@H]2O[C@@H](n3cnc4c(N)ncnc43)[C@H](O)[C@@H]2OP(=O)(O)OC[C@H]2O[C@@H](n3ccc(N)nc3=O)[C@H](O)[C@@H]2OP(=O)(O)OC[C@H]2O[C@@H](n3cc(C)c(=O)[nH]c3=O)C[C@@H]2OP(=O)(O)OC[C@]23O[C@@H](n4cc(C)c(=O)[nH]c4=O)[C@H](OCOC2c2ccccc2)[C@@H]3O)[C@@H](COP(=O)(O)O[C@H]2[C@@H](O)[C@H](n3cnc4c(=O)[nH]c(N)nc43)O[C@@H]2COP(=O)(O)O[C@H]2[C@@H](O)[C@H](n3cnc4c(=O)[nH]c(N)nc43)O[C@@H]2COP(=O)(O)O[C@H]2[C@@H](O)[C@H](n3cnc4c(=O)[nH]c(N)nc43)O[C@@H]2COP(=O)(O)O[C@H]2[C@@H](O)[C@H](n3cnc4c(=O)[nH]c(N)nc43)O[C@@H]2COP(=O)(O)O[C@H]2C[C@H](n3cc(C)c(=O)[nH]c3=O)O[C@@H]2COP(=O)(O)O[C@H]2C[C@H](n3cc(C)c(=O)[nH]c3=O)O[C@@H]2COP(=O)(O)O[C@H]2[C@@H](O)[C@H](n3cnc4c(=O)[nH]c(N)nc43)O[C@@H]2COP(=O)(O)O[C@H]2[C@@H](O)[C@H](n3cnc4c(=O)[nH]c(N)nc43)O[C@@H]2COP(=O)(O)O[C@H]2[C@@H](O)[C@H](n3cnc4c(N)ncnc43)O[C@@H]2COP(=O)(O)O[C@H]2[C@@H](O)[C@H](n3ccc(N)nc3=O)O[C@@H]2COP(=O)(O)O[C@H]2[C@@H](O)[C@H](n3cnc4c(=O)[nH]c(N)nc43)O[C@@H]2COP(=O)(O)O[C@H]2[C@@H](O)[C@H](n3cnc4c(=O)[nH]c(N)nc43)O[C@@H]2COP(=O)(O)O[C@H]2[C@@H](O)[C@H](n3cnc4c(=O)[nH]c(N)nc43)O[C@@H]2COP(=O)(O)O[C@H]2[C@@H](O)[C@H](n3cnc4c(N)ncnc43)O[C@@H]2COP(=O)(O)O[C@H]2C[C@H](n3cc(C)c(=O)[nH]c3=O)O[C@@H]2COP(=O)(O)O[C@H]2[C@@H](O)[C@H](n3cnc4c(=O)[nH]c(N)nc43)O[C@@H]2COP(=O)(O)O[C@H]2[C@@H](O)[C@H](n3cnc4c(=O)[nH]c(N)nc43)O[C@@H]2COP(=O)(O)O[C@H]2C[C@H](n3cc(C)c(=O)[nH]c3=O)O[C@@H]2COP(=O)(O)O[C@H]2[C@@H](O)[C@H](n3cnc4c(=O)[nH]c(N)nc43)O[C@@H]2COP(=O)(O)O[C@H]2[C@@H](O)[C@H](n3ccc(N)nc3=O)O[C@@H]2COP(=O)(O)O[C@H]2[C@@H](O)[C@H](n3ccc(N)nc3=O)O[C@@H]2COP(=O)(O)O[C@H]2C[C@H](n3cc(C)c(=O)[nH]c3=O)O[C@@H]2COP(=O)(O)O[C@H]2[C@@H](O)[C@H](n3cnc4c(=O)[nH]c(N)nc43)O[C@@H]2COP(=O)(O)O[C@H]2[C@@H](O)[C@H](n3cnc4c(N)ncnc43)O[C@@H]2COc2ccc3c(c2)Oc2cc(O)ccc2C32OC(=O)c3ccccc32)O1 (stereo partly specified) | Stable | 9.55 | 20%
2 | C=C1NC(=O)C(C)=CN1[C@H]1C[C@H](OP(=O)(O)OC[C@H]2O[C@@H](n3cnc4c(=O)[nH]c(N)nc43)[C@H](O)[C@@H]2OP(=O)(O)OC[C@H]2O[C@@H](n3cnc4c(N)ncnc43)[C@H](O)[C@@H]2OP(=O)(O)OC[C@H]2O[C@@H](n3ccc(N)nc3=O)[C@H](O)[C@@H]2OP(=O)(O)OC[C@H]2O[C@@H](n3cc(C)c(=O)[nH]c3=O)C[C@@H]2O)[C@@H](COP(=O)(O)O[C@H]2[C@@H](O)[C@H](n3cnc4c(=O)[nH]c(N)nc43)O[C@@H]2COP(=O)(O)O[C@H]2[C@@H](O)[C@H](n3cnc4c(=O)[nH]c(N)nc43)O[C@@H]2COP(=O)(O)O[C@H]2[C@@H](O)[C@H](n3cnc4c(=O)[nH]c(N)nc43)O[C@@H]2COP(=O)(O)O[C@H]2[C@@H](O)[C@H](n3cnc4c(=O)[nH]c(N)nc43)O[C@@H]2COP(=O)(O)O[C@H]2C[C@H](n3cc(C)c(=O)[nH]c3=O)O[C@@H]2COP(=O)(O)O[C@H]2C[C@H](n3cc(C)c(=O)[nH]c3=O)O[C@@H]2COP(=O)(O)O[C@H]2[C@@H](O)[C@H](n3cnc4c(=O)[nH]c(N)nc43)O[C@@H]2COP(=O)(O)O[C@H]2[C@@H](O)[C@H](n3cnc4c(=O)[nH]c(N)nc43)O[C@@H]2COP(=O)(O)O[C@H]2[C@@H](O)[C@H](n3cnc4c(N)ncnc43)O[C@@H]2COP(=O)(O)O[C@H]2[C@@H](O)[C@H](n3ccc(N)nc3=O)O[C@@H]2COP(=O)(O)O[C@H]2[C@@H](O)[C@H](n3cnc4c(=O)[nH]c(N)nc43)O[C@@H]2COP(=O)(O)O[C@H]2[C@@H](O)[C@H](n3cnc4c(=O)[nH]c(N)nc43)O[C@@H]2COP(=O)(O)O[C@H]2[C@@H](O)[C@H](n3cnc4c(=O)[nH]c(N)nc43)O[C@@H]2COP(=O)(O)O[C@H]2[C@@H](O)[C@H](n3cnc4c(N)ncnc43)O[C@@H]2COP(=O)(O)O[C@H]2C[C@H](n3cc(C)c(=O)[nH]c3=O)O[C@@H]2COP(=O)(O)O[C@H]2[C@@H](O)[C@H](n3cnc4c(=O)[nH]c(N)nc43)O[C@@H]2COP(=O)(O)O[C@H]2[C@@H](O)[C@H](n3cnc4c(=O)[nH]c(N)nc43)O[C@@H]2COP(=O)(O)O[C@H]2C[C@H](n3cc(C)c(=O)[nH]c3=O)O[C@@H]2COP(=O)(O)O[C@H]2[C@@H](O)[C@H](n3cnc4c(=O)[nH]c(N)nc43)O[C@@H]2COP(=O)(O)O[C@H]2[C@@H](O)[C@H](n3ccc(N)nc3=O)O[C@@H]2COP(=O)(O)O[C@H]2[C@@H](O)[C@H](n3ccc(N)nc3=O)O[C@@H]2COP(=O)(O)O[C@H]2C[C@H](n3cc(C)c(=O)[nH]c3=O)O[C@@H]2COP(=O)(O)O[C@H]2[C@@H](O)[C@H](n3cnc4c(=O)[nH]c(N)nc43)O[C@@H]2COP(=O)(O)O[C@H]2[C@@H](O)[C@H](n3cnc4c(N)ncnc43)O[C@@H]2COc2ccc3c(c2)Oc2cc(O)ccc2C32OC(=O)c3ccccc32)O1 (stereo partly specified) | Unstable | 9.60 | 0%
